From ChEMBL document CHEMBL1131637, “Novel and selective 5-HT2C/2B receptor antagonists as potential anxiolytic agents: synthesis, quantitative structure-activity relationships, and molecular modeling of substituted 1-(3-pyridylcarbamoyl)indolines” (J Med Chem, 1998)

How the values were obtained:
[1] = molecular target: 5-hydroxytryptamine receptor 2A (Homo sapiens, UniProt P28223); test: Binding affinity towards human 5-hydroxytryptamine 2A receptor expressed in HEK 293 cells using [3H]ketanserin as radioligand; format: cell-based, HEK293
How it was run: (§1)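 Radioligand binding on human cloned receptors stably expressed in HEK 293 cells; 5-HT2A labelled with [3H]ketanserin, 5-HT2B with [3H]-5-HT. Values are means of at least two determinations, each within 0.2 log unit of the mean.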

[2] = molecular target: T1, 5-hydroxytryptamine receptor 2C (Homo sapiens, UniProt P28335); test: Binding affinity towards cloned human 5-hydroxytryptamine 2C receptor expressed in HEK 293 cells using [3H]mesulergine as radioligand; format: cell-based, HEK293
T1 sequence (P28335 whole entry): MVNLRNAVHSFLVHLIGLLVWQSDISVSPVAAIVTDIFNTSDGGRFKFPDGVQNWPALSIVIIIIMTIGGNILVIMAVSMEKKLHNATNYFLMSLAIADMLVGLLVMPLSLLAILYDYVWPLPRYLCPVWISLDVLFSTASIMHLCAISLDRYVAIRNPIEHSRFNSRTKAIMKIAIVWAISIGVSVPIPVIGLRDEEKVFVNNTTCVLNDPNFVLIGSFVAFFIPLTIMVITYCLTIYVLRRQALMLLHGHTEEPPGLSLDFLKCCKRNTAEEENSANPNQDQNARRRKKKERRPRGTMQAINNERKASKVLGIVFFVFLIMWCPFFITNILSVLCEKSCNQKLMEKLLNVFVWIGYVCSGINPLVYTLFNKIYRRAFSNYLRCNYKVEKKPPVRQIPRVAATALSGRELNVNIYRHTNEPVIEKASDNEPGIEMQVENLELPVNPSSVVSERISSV

Rattus norvegicus [3] = species: Rattus norvegicus; test: The dose required to reverse […]- induced hypolocomotion in rat by 50 %; format: functional; conditions: ip, 0.5 h, read-out: ID50 (the source's name)
[4] = molecular target: 5-hydroxytryptamine receptor 2B (Homo sapiens, UniProt P41595); test: Binding affinity towards cloned human 5-hydroxytryptamine 2B receptor expressed in HEK 293 cells using [3H]5-HT as radioligand; format: cell-based, HEK293; how it was run: as §1
Rattus norvegicus [5] = test: Percentage change punished lever presses from mean score on 6-8 rats at 0.2 mg/kg po1h pretest; format: functional
Rattus norvegicus [6] = test: Percentage change punished lever presses from mean score on 6-8 rats(P<0.001) at 0.5 mg/kg po1h pretest; format: functional
Rattus norvegicus [7] = test: Percentage change punished lever presses from mean score on 6-8 rats(P<0.001) at 1 mg/kg po1h pretest; format: functional
Rattus norvegicus [8] = test: Percentage change punished lever presses from mean score on 6-8 rats(P<0.001) at 2 mg/kg po1h pretest; format: functional
Rattus norvegicus [9] = test: Percentage change punished lever presses from mean score on 6-8 rats(P<0.001) at 5 mg/kg po1h pretest; format: functional
Rattus norvegicus [10] = test: Percentage change unpunished lever presses from mean score on 6-8 rats at 0.2 mg/kg po1h pretest; format: functional
Rattus norvegicus [11] = test: Percentage change unpunished lever presses from mean score on 6-8 rats at 0.5 mg/kg po1h pretest; format: functional
Rattus norvegicus [12] = test: Percentage change unpunished lever presses from mean score on 6-8 rats at 1 mg/kg po1h pretest; format: functional
Rattus norvegicus [13] = test: Percentage change unpunished lever presses from mean score on 6-8 rats at 2 mg/kg po1h pretest; format: functional
Rattus norvegicus [14] = test: Percentage change unpunished lever presses from mean score on 6-8 rats at 5 mg/kg po1h pretest; format: functional
Rattus norvegicus [15] = test: Percentage change punished lever presses from mean score on 6-8 rats at 0.5 mg/kg po1h pretest; format: functional
Rattus norvegicus [16] = test: Percentage change punished lever presses from mean score on 6-8 ratsP<0.001) at 10 mg/kg po1h pretest; format: functional
Rattus norvegicus [17] = test: Percentage change punished lever presses from mean score on 6-8 ratsP<0.001) at 20 mg/kg po1h pretest; format: functional
Rattus norvegicus [18] = test: Percentage change punished lever presses from mean score on 6-8 ratsP<0.001) at 2 mg/kg po1h pretest; format: functional
Rattus norvegicus [19] = test: Percentage change punished lever presses from mean score on 6-8 ratsP<0.001) at 5 mg/kg po1h pretest; format: functional
Rattus norvegicus [20] = test: Percentage change unpunished lever presses from mean score on 6-8 rats at 10 mg/kg po1h pretest; format: functional
Rattus norvegicus [21] = test: Percentage change unpunished lever presses from mean score on 6-8 rats(P<0.01) at 20 mg/kg po1h pretest; format: functional
Rattus norvegicus [22] = test: Percentage change unpunished lever presses from mean score on 6-8 rats(P<0.05) at 2 mg/kg po1h pretest; format: functional

Sequence of 5-hydroxytryptamine receptor 2A (P28223 whole entry): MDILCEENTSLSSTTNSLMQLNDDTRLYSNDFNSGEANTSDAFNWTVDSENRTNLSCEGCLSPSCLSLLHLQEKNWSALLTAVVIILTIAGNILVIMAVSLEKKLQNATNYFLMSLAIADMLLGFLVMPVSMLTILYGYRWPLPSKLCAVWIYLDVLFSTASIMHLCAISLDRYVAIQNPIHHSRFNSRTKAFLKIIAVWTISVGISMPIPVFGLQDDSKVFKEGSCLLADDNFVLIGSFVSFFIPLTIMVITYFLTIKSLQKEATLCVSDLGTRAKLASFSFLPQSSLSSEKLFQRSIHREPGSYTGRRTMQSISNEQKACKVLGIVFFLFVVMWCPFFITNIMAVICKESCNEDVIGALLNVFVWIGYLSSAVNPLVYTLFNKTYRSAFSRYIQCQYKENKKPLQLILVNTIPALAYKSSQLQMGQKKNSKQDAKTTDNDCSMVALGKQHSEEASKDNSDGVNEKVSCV
Sequence of 5-hydroxytryptamine receptor 2B (P41595 whole entry): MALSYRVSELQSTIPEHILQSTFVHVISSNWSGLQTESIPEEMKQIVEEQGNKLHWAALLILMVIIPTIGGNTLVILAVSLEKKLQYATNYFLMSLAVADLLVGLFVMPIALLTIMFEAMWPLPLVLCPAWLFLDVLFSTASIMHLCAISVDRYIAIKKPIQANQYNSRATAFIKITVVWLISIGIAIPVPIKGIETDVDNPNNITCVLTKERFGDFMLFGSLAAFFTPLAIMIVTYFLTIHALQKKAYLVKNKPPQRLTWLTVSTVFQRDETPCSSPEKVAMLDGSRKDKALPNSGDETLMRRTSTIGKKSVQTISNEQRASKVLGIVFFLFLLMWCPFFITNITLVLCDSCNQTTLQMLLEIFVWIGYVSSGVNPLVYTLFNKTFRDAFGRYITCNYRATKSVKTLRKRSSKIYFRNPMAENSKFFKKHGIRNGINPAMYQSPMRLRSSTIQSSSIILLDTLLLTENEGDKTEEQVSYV

Structure (SMILES) | Ki [1] [nM] | Ki [2] [nM] | also measured
O=C(Nc1cccnc1)N1CCc2ccc(Cl)c(Cl)c21 | 5010 | 794 | –
CC(C)Oc1cc2c(cc1C(F)(F)F)N(C(=O)Nc1cccnc1)CC2 | 1580 | 3.16 | ED50 (Rattus norvegicus [3]): 1.4 mg/kg; Ki [4]: 3.98 nM
CCOc1cc2c(cc1C(F)(F)F)N(C(=O)Nc1cccnc1)CC2 | 1580 | 6.31 | Change (Rattus norvegicus [5]): 5%; Change (Rattus norvegicus [6]): 31%; Change (Rattus norvegicus [7]): 33%; Change (Rattus norvegicus [8]): 24%; Change (Rattus norvegicus [9]): 31%; Change (Rattus norvegicus [10]): 3%; Change (Rattus norvegicus [11]): 3%; Change (Rattus norvegicus [12]): 4%; Change (Rattus norvegicus [13]): 1%; Change (Rattus norvegicus [14]): 0%; ED50 (Rattus norvegicus [3]): 1 mg/kg
COc1cc2c(cc1Br)N(C(=O)Nc1cccnc1)CC2 | 1580 | 12.6 | ED50 (Rattus norvegicus [3]): 1.8 mg/kg
CSc1c(Cl)cc2c(c1Cl)CCN2C(=O)Nc1cccnc1 | 63.1 | 2.51 | –
CCCSc1cc2c(cc1C(F)(F)F)N(C(=O)Nc1cccnc1)CC2 | > 6310 | 6.31 | Ki [4]: 15.8 nM
CSc1cc2c(cc1Br)N(C(=O)Nc1cccnc1)CC2 | 501 | 2 | Change (Rattus norvegicus [15]): 0%; Change (Rattus norvegicus [7]): 24%; Change (Rattus norvegicus [16]): 38%; Change (Rattus norvegicus [17]): 53%; Change (Rattus norvegicus [18]): 29%; Change (Rattus norvegicus [19]): 28%; Change (Rattus norvegicus [11]): 0%; Change (Rattus norvegicus [20]): 3%; Change (Rattus norvegicus [12]): 2%; Change (Rattus norvegicus [14]): 4%; Change (Rattus norvegicus [21]): 6%; Change (Rattus norvegicus [22]): 5%; ED50 (Rattus norvegicus [3]): 3 mg/kg
COc1cc2c(cc1C(F)(F)C(F)(F)F)N(C(=O)Nc1cccnc1)CC2 | 3980 | 12.6 | –
O=C(Nc1cccnc1)N1CCc2cc([N+](=O)[O-])ccc21 | > 6310 | 316 | –
Cc1ccc2c(c1I)CCN2C(=O)Nc1cccnc1 | 2510 | 25.1 | –
O=C(Nc1cccnc1)N1CCc2ccccc21 | – | 1260 | –
Cc1ccc2c(c1Br)CCN2C(=O)Nc1cccnc1 | 126 | 7.94 | –
Cc1c(Cl)cc2c(c1Cl)CCN2C(=O)Nc1cccnc1 | 31.6 | 3.98 | –
CSc1cc2c(cc1C#N)N(C(=O)Nc1cccnc1)CC2 | 2510 | 15.8 | –
O=C(Nc1cccnc1)N1CCc2cc(C(F)(F)F)ccc21 | 1260 | 31.6 | –
CSc1ccc2c(c1Cl)CCN2C(=O)Nc1cccnc1 | 5010 | 63.1 | –
CC(=O)c1cc2c(cc1C(F)(F)F)N(C(=O)Nc1cccnc1)CC2 | 3160 | 50.1 | –
CC(C)c1cc2c(cc1Cl)N(C(=O)Nc1cccnc1)CC2 | 2000 | 20 | –
CCc1cc2c(cc1Cl)N(C(=O)Nc1cccnc1)CC2 | 398 | 5.01 | –
Cc1cc2c(cc1Br)N(C(=O)Nc1cccnc1)CC2 | 63.1 | 3.98 | –
O=C(Nc1cccnc1)N1CCc2cc(I)c(Cl)cc21 | 100 | 3.16 | –
CSc1cc2c(cc1C(F)(F)C(F)(F)F)N(C(=O)Nc1cccnc1)CC2 | 2510 | 3.98 | ED50 (Rattus norvegicus [3]): 5 mg/kg; Ki [4]: 31.6 nM
Cc1cc2c(cc1Cl)CCN2C(=O)Nc1cccnc1 | 398 | 10 | –
CCOc1cc2c(cc1Cl)N(C(=O)Nc1cccnc1)CC2 | 3980 | 25.1 | ED50 (Rattus norvegicus [3]): 3.4 mg/kg
CC(C)c1cc2c(cc1C(F)(F)F)N(C(=O)Nc1cccnc1)CC2 | > 6310 | 25.1 | –
CC(C)(C)c1ccc2c(c1Cl)CCN2C(=O)Nc1cccnc1 | 631 | 39.8 | –
